Compounds with a hit are over-represented: about 4.3% of the library has one in this group of screens.
OX1R antag-1 – OX1R (HCRTR1) antagonists, primary screen, fluorescence, CHO/OX1R cells, Fluo-8 calcium, orexin A | Orexin/Hypocretin receptor type 1 (Homo sapiens), O43613 | Fluo-8 calcium fluorescence | inhibition, % at 5 µM | 330,000 tested, 0.43% active | AID 434989, 2010;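 active = inhibition above its plate's threshold, mean inhibition of all tested compounds on the plate plus 3 SD, cut at about 37% in these data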
Target sequence (O43613 whole entry, looked up): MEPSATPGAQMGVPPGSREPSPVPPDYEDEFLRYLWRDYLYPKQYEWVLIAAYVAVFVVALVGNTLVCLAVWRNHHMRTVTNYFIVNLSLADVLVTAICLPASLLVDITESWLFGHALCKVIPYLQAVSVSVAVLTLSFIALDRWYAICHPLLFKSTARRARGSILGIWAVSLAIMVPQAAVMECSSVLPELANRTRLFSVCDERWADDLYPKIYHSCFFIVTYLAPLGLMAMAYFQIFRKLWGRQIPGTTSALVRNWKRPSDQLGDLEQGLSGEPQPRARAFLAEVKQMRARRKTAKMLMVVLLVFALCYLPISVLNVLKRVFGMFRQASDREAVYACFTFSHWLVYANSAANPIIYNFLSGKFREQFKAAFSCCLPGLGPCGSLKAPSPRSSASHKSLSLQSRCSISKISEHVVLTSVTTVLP
GalR3 antagonist – GalR3 antagonists in HEK293 cells, primary screen, cell-based, fluorescence readout. Galanin receptor type 3 (Homo sapiens), O60755. HEK293 GalR3-CNG cAMP membrane potential fluorescence; galR3 body fused to GalR1 C-terminus. inhibition, % at 3 µM. 360,000 tested, 0.44% active. AID 651719, 2012;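 active = inhibition above the screen-wide average plus 3 SD, cut at about 13% in these data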;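 also: forskolin and galanin both at EC90 stimulate the cells; cAMP rise reported by CNG channel membrane potential dye signal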
TAAR1 antag – human TAAR1 antagonists, primary screen, Fluo-8 calcium fluorescence, CHO RD-HGA16 cells | Trace amine-associated receptor 1 (Homo sapiens), Q96RJ0 | antagonist | inhibition, % at 3 µM | 360,000 tested, 1.5% active | AID 624466, 2012;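 active = inhibition above a per-plate cutoff, the mean inhibition of test compounds on that plate plus 3 SD, cut at about 49% in these data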
Target sequence (Q96RJ0 whole entry, looked up): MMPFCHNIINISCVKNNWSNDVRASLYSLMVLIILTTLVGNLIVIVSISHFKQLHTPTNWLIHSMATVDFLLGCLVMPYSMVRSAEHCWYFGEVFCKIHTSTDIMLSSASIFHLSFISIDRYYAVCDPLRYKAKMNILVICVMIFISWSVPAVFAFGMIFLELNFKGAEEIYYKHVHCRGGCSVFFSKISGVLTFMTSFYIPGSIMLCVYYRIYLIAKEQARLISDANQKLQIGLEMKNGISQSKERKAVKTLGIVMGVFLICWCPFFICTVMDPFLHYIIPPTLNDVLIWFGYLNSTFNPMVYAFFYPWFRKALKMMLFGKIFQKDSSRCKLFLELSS
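test system = CHO RD-HGA16 cells bearing hTAAR1 | replication = singlicate | controls = DMSO-only wells and EC80 β-PEA-stimulated wells | reagent = EC80 β-phenethylamine stimulus | read-out basis = percent inhibition of PEA-evoked calcium signal, max/basal emission ratio | schedule = seeding 17-24 h prior, 75-min 37 °C, 30-min RT dye loading | signal = kinetic Fluo-8 calcium fluorescence measurement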
TAAR1 ag – human TAAR1 agonists, primary screen, Fluo-8 calcium fluorescence, CHO RD-HGA16 cells; vehicle wells 0%, saturating PEA agonist 100%; activation, % at 3 µM; 360,000 tested, 0.99% active; AID 624467, 2012;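 active = activation above the mean activation of all test compounds in the run plus 3 SD, cut at about 38% in these data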
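Test system: RD-HGA16 (CHO) cells co-expressing Gα16 and hTAAR1; dosing: one-point dosing at 3 µM (nominal); timing: 17-24 h seeding, 75 min 37 °C dye, 30 min RT; signal: kinetic Fluo-8 calcium fluorescence; read-out basis: % activation relative to PEA EC100 response; controls: DMSO and PEA EC100; replicates: n 1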
CHO parental Ca – ATP-evoked calcium signal inhibitors, parental CHO, primary screen, counter-screen for OX1R antagonist project, cell-based, fluorescence, Fluo-8 calcium dye; parental CHO-K1, ATP-induced calcium, Fluo-8 fluorescence; AID 463079, 2010; inhibition, % at 5.6 µM; 330,000 tested, 0.63% active;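 active = inhibition above that plate's mean sample inhibition plus 3 SD, cut at about 26% in these data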
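test system = CHO parental line | reagent = ATP stimulus | measured by = intracellular calcium via Fluo-8 no-wash fluorescent dye | control set = ATP and no-ATP DMSO wells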
OX1R antag-2 – antagonists of human orexin 1 receptor (OX1R) | 330,000 tested, 1.8% active | AID 485270, 2010 | inhibition, % at 6.6 µM | OX1R-expressing cells, FRET antagonist read-out; in the data active = inhibition mostly above about 38%, no sharp cut-off; inactive = mostly below about 40%
TAAR1 ag conf – human TAAR1 agonists, retest of hits, confirmation, Fluo-8 calcium fluorescence, CHO RD-HGA16 cells; shares compounds with TAAR1 ag; activation, % at 3 µM; scaled: DMSO 0%, maximal phenethylamine 100%; 2,400 tested, 82% active;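 active = activation above a cutoff set at the run's mean compound activation plus 3 SD, cut at about 39% in these data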
Ga16 ag counter – nonselective calcium mobilization agonists, CHO-Ga16 cells, counter-screen for hTAAR1 agonist project, cell-based, fluorescence, CHO-Ga16 parental line; shares compounds with TAAR1 ag; Fluo-8 calcium fluorescence; normalized to maximal ATP response, DMSO zero; activation, % at 3 µM; 2,400 tested, 50% active; AID 651787, 2012;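 active = activation above the run cutoff, the mean activation over all tested wells plus 3 SD, cut at about 12% in these data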
TAAR1 desensitize – TAAR1 desensitization by agonist hits, confirmation, counter-screen for TAAR1 agonist project, cell-based, fluorescence, tachyphylaxis | shares compounds with TAAR1 ag | CHO RD-HGA16 hTAAR1, Fluo-8 calcium, beta-PEA response inhibition | inhibition, % at 3 µM | 2,400 tested, 46% active | AID 651951, 2012;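 active = inhibition above the run cutoff, the mean inhibition of all test compounds plus 3 SD, cut at about 49% in these data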;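 also: beta-PEA stimulus applied at its EC80; loss of beta-PEA calcium signal after compound pretreatment read as receptor desensitization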
Ga16 nonsel ant – inhibition of ATP-evoked calcium response in CHO-Ga16 cells, counter-screen for TAAR1 agonist project, cell-based, fluorescence. shares compounds with TAAR1 ag. inhibition, % at 3 µM. 2,400 tested, 39% active. CHO-Ga16 ATP-induced calcium, Fluo-8 fluorescence;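 active = inhibition above the plate's mean compound inhibition plus 3 SD, computed per plate, cut at about 22% in these data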
Of the large screens only hits and unclear results are named; the others gave an inactive call (follow-up assays come after a bar, where shown).

OC(Cc1cccc(C=NN2CCOCC2)n1)(C(F)(F)F)C(F)(F)F	none (no result: OX1R antag-1, CHO parental Ca, OX1R antag-2)
O=C(Nc1ccccc1)N(CCc1nc2ccccc2[nH]1)C1CCCC1	none
Cc1ccc(Oc2cnc3ccccc3n2)cc1	none
COc1ccc(S(=O)(=O)NCCSCc2ccc(Cl)cc2)cc1NC(C)=O	none (no result: OX1R antag-1, CHO parental Ca, OX1R antag-2)
O=C(C(=O)N1CCc2ccccc2C1)c1cn(CC(=O)N2CCOCC2)c2ccccc12	TAAR1 ag 75 | TAAR1 ag conf 39 | Ga16 ag counter inactive | TAAR1 desensitize inactive | Ga16 nonsel ant inactive
O=C1NC(Cc2ccccc2)c2nc3cc(F)ccc3c(=O)n2-c2cc(Cl)ccc21 (configuration not stated)	TAAR1 ag 72 | TAAR1 ag conf 50 | Ga16 ag counter 17 | TAAR1 desensitize inactive | Ga16 nonsel ant inactive
COc1cccc(-c2cc(C(=O)Nc3cnn(Cc4ccc(F)cc4)c3)no2)c1	TAAR1 ag 46 | TAAR1 ag conf inactive | Ga16 ag counter inactive | TAAR1 desensitize inactive | Ga16 nonsel ant 23
Cc1ccc(OCc2cc(C(=O)N(C)CCc3ccccn3)no2)cn1	none
O=C(Cc1ccccc1)NC(=S)Nc1cc(C(F)(F)F)ccc1Cl	TAAR1 antag 49, TAAR1 ag 53 | TAAR1 ag conf 49 | Ga16 ag counter 20 | TAAR1 desensitize inactive | Ga16 nonsel ant inactive
Cn1c(CN2CCCC2)nc2cc(NS(=O)(=O)c3ccc(Cl)cc3)ccc21	TAAR1 ag 69 | TAAR1 ag conf 93 | Ga16 ag counter 30 | TAAR1 desensitize inactive | Ga16 nonsel ant inactive
COc1ccc(NC(=O)c2cccc3c(-c4ccc(O)c(OC)c4)coc23)cc1	none (no result: OX1R antag-1, CHO parental Ca, OX1R antag-2)
COc1cc(/C=N/NC(=O)CC23CC4CC(CC(C4)C2)C3)cc(Br)c1OCC(=O)N(C)C	none
CCN(CC)CCCNC(=O)c1cc(-c2ccccc2)c(N2CCCCC2)s1	TAAR1 ag 53 | TAAR1 ag conf 55 | Ga16 ag counter 34 | TAAR1 desensitize inactive | Ga16 nonsel ant inactive
O=C(/C=C/c1ccc([N+](=O)[O-])cc1)NCc1cccs1	none
CN(CCNC(=O)c1ccc(CS(=O)(=O)c2c(Cl)cccc2Cl)o1)CCc1ccccc1	TAAR1 ag 44 | TAAR1 ag conf 55 | Ga16 ag counter inactive | TAAR1 desensitize inactive | Ga16 nonsel ant inactive
COc1cccc(-c2sc3ccccc3c2-c2ccc(OCCN3CCCC3)cc2)c1	none
C=CC(COCc1ccccc1)N(C(=O)OC(C)(C)C)S(=O)(=O)c1ccccc1Br (configuration not stated)	none
CCOC(=O)c1cccc(NC(=O)C2CCCN2S(=O)(=O)c2cccc3cccnc23)c1 (configuration not stated)	none
O=c1c2ccc(Cl)cc2nc(-c2cccc(C(F)(F)F)c2)n1O	TAAR1 ag 52 | TAAR1 ag conf inactive | Ga16 ag counter 32 | TAAR1 desensitize inactive | Ga16 nonsel ant inactive
O=C(O)c1ccc(N/N=C/C(Br)=C/c2ccccc2)cc1	TAAR1 antag 60, TAAR1 ag 122 | TAAR1 ag conf inactive | Ga16 ag counter 19 | TAAR1 desensitize inactive | Ga16 nonsel ant inactive
N#C/C(=C/c1ccc(N2CCCCC2)o1)C(=O)Nc1ccc(Cl)cc1	OX1R antag-1 99.0, TAAR1 antag 108.6, TAAR1 ag 312.3, CHO parental Ca 77.4 | TAAR1 ag conf 127.3 | Ga16 ag counter 165.7 | TAAR1 desensitize 95.6 | Ga16 nonsel ant 92.2
CCCNC(=O)c1cc2c(c(-c3cccc(-c4ccc(F)cc4)c3)n1)[C@H](CCO)N(S(=O)C(C)(C)C)C2 (some centres not stated)	none (no result: OX1R antag-1, CHO parental Ca, OX1R antag-2)
O=C(O)C1C2C=CC(C3CC23)C1C(=O)NCCc1ccccc1 (configuration not stated)	TAAR1 antag 93, TAAR1 ag 91 | TAAR1 ag conf 96 | Ga16 ag counter inactive | TAAR1 desensitize 97 | Ga16 nonsel ant inactive
COC(=O)[C@@]1(Cc2ccc(F)cc2)[C@H]2c3cc(C(=O)N4CCCC4)n(CCc4ccccn4)c3C[C@H]2CN1C(=O)c1ccccc1	TAAR1 ag 88 | TAAR1 ag conf 53 | Ga16 ag counter 14 | TAAR1 desensitize inactive | Ga16 nonsel ant inactive
COc1ccc(-c2cc(CNc3nc(NC(C)C)nc4cc(-c5ccccc5)sc34)on2)cc1	none (no result: OX1R antag-1, CHO parental Ca, OX1R antag-2)
Cc1cc(C)n(Cc2ccc(Cl)nc2)n1	none
COc1cccc(CNC(=O)COC(=O)CCc2cc(OC)c(OC)c(OC)c2)c1	none
C/C=C(\C)C(=O)NCCN1C2=NC[C@H](C)N2C[C@@H]1Cc1ccc(OC)cc1	none
Cc1cccc(N2C(=O)C(O)=C(C(=O)c3cccs3)C2c2ccc(C(C)C)cc2)n1 (configuration not stated)	TAAR1 ag 69 | TAAR1 ag conf 80 | Ga16 ag counter 67 | TAAR1 desensitize 51 | Ga16 nonsel ant 33
Oc1ccc(C2CNCc3sccc32)cc1O (configuration not stated)	TAAR1 antag 78, TAAR1 ag 92 | TAAR1 ag conf 105 | Ga16 ag counter inactive | TAAR1 desensitize 95 | Ga16 nonsel ant inactive
CCCCCN(C(=O)CCC(=O)OCc1cccc(F)c1)c1c(N)n(CCCC)c(=O)[nH]c1=O	none
CCCN1C(=O)S/C(=C\c2ccc(N3CCOCC3)o2)C1=O	TAAR1 ag 56.1 | TAAR1 ag conf 59.6 | Ga16 ag counter 53.1 | TAAR1 desensitize inactive | Ga16 nonsel ant 43.9
Cc1cc(C)nc(OC(C(=O)O)C(OCc2ccccc2)(c2ccccc2)c2ccccc2)n1 (configuration not stated)	TAAR1 ag 113 | TAAR1 ag conf 136 | Ga16 ag counter 58 | TAAR1 desensitize inactive | Ga16 nonsel ant inactive
